Hits are enriched below; roughly 2.6% of the tested compounds scored in any of these assays.
SENP6 block – blocks the human protease SENP6. Recombinant SENP6 catalytic domain, aminoluciferin luminescence. inhibition, % at 10 µM. hit rate 1.8% among 330,000;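 active = inhibition above about 50% at the single tested dose, limit read from the data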;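 note: plate controls were DMSO wells with enzyme for no effect and DMSO wells lacking enzyme for full effect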
Target sequence (Q9GZR1 628-1112 limits assumed): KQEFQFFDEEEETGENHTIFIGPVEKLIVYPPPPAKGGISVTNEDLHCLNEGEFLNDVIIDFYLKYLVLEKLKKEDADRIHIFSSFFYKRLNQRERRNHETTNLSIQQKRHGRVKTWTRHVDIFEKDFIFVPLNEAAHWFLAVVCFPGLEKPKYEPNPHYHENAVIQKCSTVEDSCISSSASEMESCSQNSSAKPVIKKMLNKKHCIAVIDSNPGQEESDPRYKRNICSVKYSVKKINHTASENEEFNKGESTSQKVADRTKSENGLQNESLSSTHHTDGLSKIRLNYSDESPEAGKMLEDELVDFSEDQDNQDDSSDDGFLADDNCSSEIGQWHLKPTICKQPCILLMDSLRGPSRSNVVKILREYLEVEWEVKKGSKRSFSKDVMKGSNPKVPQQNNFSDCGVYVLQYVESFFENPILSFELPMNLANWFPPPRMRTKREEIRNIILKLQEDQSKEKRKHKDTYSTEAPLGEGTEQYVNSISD
SENP7 block – blocks the human protease SENP7. Q9BQF6. recombinant SENP7, Z-RLRGG-aminoluciferin luminescence, 40 min. inhibition, % at 5 µM. hit rate 1.5% among 330,000;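 active = inhibition above about 50% at the single test dose, limit read from the data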;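 note: plate controls were DMSO with enzyme for no effect and no enzyme buffer wells for full effect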
Platelet DG rel – platelet dense granule release activity. hit rate 0.22% among 300,000. inhibition, %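 (compounds screened at 7.5 µM in platelet-rich plasma)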. human platelet-rich plasma, SFLLRN dense granule ATP release, luminescence;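 active = mean replicate score, as percent of positive control, at or above 50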
SENP1 FRET inh – blocks the human SENP1 SUMO protease catalytic domain. Q9P0U3. recombinant SENP1 catalytic domain, CyPet-SUMO1-YPet FRET cleavage. inhibition, % at 10 µM. hit rate 0.21% among 360,000;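 active = inhibition at least 30% at 10 µM, raw YFP signal under a set limit, fluorescence ratio 0.5 to 1.5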;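 note: 0% = enzyme with DMSO and 100% = no enzyme wells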
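Material – human SENP1 catalytic domain · Input – SENP1 enzyme, 20 pM final · Compound dosing – single concentration of 10 µM compound, 0.5% DMSO final · Timing – enzyme reaction for 50 min at room temperature, dark · Measured by – FRET fluorescence in CFP and YFP emission channels · Control set – no-enzyme wells low, DMSO-plus-enzyme wells high control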
SENP8 block-1 – SENP8 protease inhibition; purified SENP8, Z-RLRGG-aminoluciferin cleavage, luminescence; inhibition, % at 10 µM; hit rate 1.2% among 330,000; in the data active = inhibition above about 50%
SENP8 block-2 – inhibitors of human SENP8 protease | Q96LD8 | recombinant SENP8, Nedd8 substrate fluorescence | inhibition, % at 20 µM | hit rate 0.64% among 360,000 | AID 602440; in the data active = inhibition mostly above about 40%, no sharp cut-off; inactive = mostly below about 27%
Numbers without * were called inactive; ? = inconclusive; . = no result given.

SMILES	SENP6 block	SENP7 block	Platelet DG rel	SENP1 FRET inh	SENP8 block-1	SENP8 block-2
O=C(Nc1nc2ccccc2[nH]1)c1ccc([N+](=O)[O-])cc1	43	85*	16	-46	15	23
COc1ccc(C=C2SC(=S)N(CCCC(=O)Nc3ccc(C(=O)O)c(O)c3)C2=O)cc1OC	.	.	.	-47	.	17
O=C1C(Cl)=C(NCCN2CCCCC2)C(=O)c2ccccc21	37	20	1	1	30	76*
O=C(CCOc1ccccc1)Nc1ccnn1C1CCN(Cc2ccc(F)cc2)CC1	3	9	24	2	-4	-5
Cc1ccccc1Nc1nc(-c2sc(NC(=O)c3ccccc3)nc2C)cs1	80*	61*	5	.	61*	.
Cn1c(CCN2CCCCC2)nc2cc(NC(=O)Nc3ccccc3)ccc21	-8	-14	4	-2	-1	6
O=S(=O)(c1ccc(Cl)c(NC(=S)Nc2cccc(O)c2)c1)N1CCOCC1	10	5	2	3	-7	13
COC(=O)C1(C(F)(F)F)N=C2Sc3ccccc3N2C(N2CCOCC2)=N1 (centres undefined)	-6	1	105*	2	7	6
Cc1c(C(=O)O)oc2c1C(O)CCC2 (centres undefined)	-4	5	11	0	5	12
O=C(NC(c1ccc(Cl)cc1)c1cc(Cl)c2cccnc2c1O)c1cccnc1 (centres undefined)	.	.	?	62*	.	38
COc1ccc(Cl)cc1C(=O)Nc1ccc2c(c1)OCCO2	-20	-12	1	-1	-12	22
O=C1c2ccccc2C(O)N1CCN1CCOCC1 (centres undefined)	8	0	53*	2	1	6
CCNC1=C(Cl)C(=O)c2ccccc2C1=O	41	30	-12	1	15	94*
CC1=Nc2cccc3cccc(c23)N1C	-3	-1	10	-45	-6	44*
Cc1cc(C)n2[nH]c(=O)c(N=Nc3ccccc3)c2n1	-26	-7	5	2	-10	29
CCOc1ncccc1C(=O)OCC(=O)Nc1ccc(S(=O)(=O)N2CCCC2)cc1	0	9	.	2	5	1
COc1ccc(NC(=O)c2cc3ccccc3oc2=O)cc1	.	.	.	6	.	28
Cc1ccsc1C(=O)Nc1ccc(F)c([N+](=O)[O-])c1	77*	71*	-1	3	53*	9
Nc1ccc(N)c(C(=O)O)c1	-53	4	-1	38*	17	-13
CC(=O)OCC(=O)Nc1ccc([N+](=O)[O-])cc1Cl	7	6	-3	1	-2	12
COc1ccc(OC)c(Nc2nc(-c3sc(NC(=O)c4ccccc4)nc3C)cs2)c1	67*	53*	0	.	52*	.
O=C1NCCCC1C(=O)N/N=C/c1cc([N+](=O)[O-])ccc1O (centres undefined)	-15	4	-1	2	3	45*
COc1ccc(-c2cc3nc(C)cc(N)n3n2)cc1	96*	97*	94*	0	95*	-179
CCOC(=O)C1C(c2ccccc2)N(C)OC1(O)C(F)(F)F (centres undefined)	-16	0	0	1	7	2
Cc1cc2ccccc2nc1-c1ccccc1F	.	.	.	0	.	0
SMILES	SENP6 block	SENP7 block	Platelet DG rel	SENP1 FRET inh	SENP8 block-1	SENP8 block-2
Cc1nnc(N/N=C/c2ccccc2C(F)(F)F)n1N	16	0	-1	2	4	12
CCOc1cc(CNc2ccc(O)cc2)ccc1OCc1ccc(Cl)cc1Cl	-3	72*	-1	16	-6	75*
CCCCN1CC(=O)N2[C@@H]3c4cc(Br)ccc4OC[C@@H]3[C@H](C(=O)OCC)[C@]2(C)C1=O	.	.	.	4	.	-5
COc1cc(C2c3cc4c(cc3OC(NNC(N)=S)C2C)OCO4)cc(OC)c1OC (centres undefined)	.	.	.	2	.	8
O=C1c2ccccc2-c2onc3c(N4CCN(CCO)CC4)cc(N4CCN(C(=O)c5ccco5)CC4)c1c23	20	16	12	32*	11	75*
CC(=O)c1sc(NC(=O)c2cccnc2Cl)nc1C	-11	3	1	2	-5	12
O=c1cc(CN2CCN(c3ccccc3O)CC2)nc2sccn12	-4	-2	72*	-43	2	-18
O=C(c1cc(-c2ccc(Br)cc2)on1)N1CCCCCC1	-2	16	1	1	-13	13
O=C(Nc1nc2cc3c(cc2s1)OCCO3)c1ccc([N+](=O)[O-])o1	87*	88*	11	1	74*	-22
Oc1ccc(/C=N/N(c2ccccc2)c2ccccc2)c(O)c1O	12	5	7	10	10	32*
O=c1cc(COc2ncnc3c(Cl)cc(Cl)cc23)nc2sccn12	-3	-5	52*	-1	-1	-31
COc1ccc(S(=O)(=O)NCC(=O)Nc2ccc(F)cc2)cc1	6	5	.	-2	1	4
CCOC(=O)[C@@H]1[C@H]2COc3cc(OC)ccc3[C@H]2N2C(=O)N(c3ccc(Cl)cc3)C(=O)[C@]12C	-9	-9	.	1	-8	9
c1ccc(-n2nnnc2-n2cnc3ccccc32)cc1	4	6	2	0	5	0
O=[N+]([O-])c1ccccc1N=Nc1ccc(O)cc1O	.	.	.	7	.	65*
CCCCC[n+]1ccn(C2=C([O-])c3ccccc3C(=O)/C2=N\S(=O)(=O)c2ccc(Cl)cc2)c1	47	19	4	-3	19	71*
CC(=O)Nc1cc2c(cc1[N+](=O)[O-])-c1ccccc1C2O (centres undefined)	.	.	.	8	.	41*
COc1cc2c(cc1OC)-c1cc(Nc3cccc(F)c3)nc(=O)n1CC2	-2	2	71*	-13	-8	-319
O=C(COC(=O)c1ccc2c(c1)OCO2)NCc1ccc2c(c1)OCO2	-3	1	0	2	6	4
COc1ccc(C(=O)Nc2ccc(-c3n[nH]c(=S)o3)cc2)cc1OC	-6	19	-5	0	4	-334
C=CCc1cc(Cl)ccc1OCCCNC(C)CC (centres undefined)	-7	2	2	1	-2	9
O=C(O)c1cccc(NC(=S)NC(=O)c2ccc3ccccc3c2)c1	93*	71*	1	0	87*	-4
COc1ccc(NC(=O)COc2ccccc2F)cc1S(=O)(=O)N1CCCCC1	-28	6	2	-2	-7	17
CCN1/C(=C/c2ccc3cc(C)ccc3[n+]2C)Sc2ccc3sccc3c21	.	.	.	44*	.	29
